Screening results from PubChem BioAssay.
Most compounds without a hit are left out; they make up all but 1.3% or so of the library.
FAS-TE inh = FAS thioesterase (human) inhibition; P49327; AID 602261; 360,000 compounds, 0.67% hits; recombinant FAS-TE, OMFH fluorogenic substrate, fluorescence endpoint; inhibition, % at 15 µM;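 active means compounds whose normalised, plate-corrected inhibition of enzyme fluorescence in the single-dose primary screen is 50% or more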;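 further: 0% = DMSO with enzyme and 100% = substrate without enzyme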
Target sequence (P49327 whole entry, looked up): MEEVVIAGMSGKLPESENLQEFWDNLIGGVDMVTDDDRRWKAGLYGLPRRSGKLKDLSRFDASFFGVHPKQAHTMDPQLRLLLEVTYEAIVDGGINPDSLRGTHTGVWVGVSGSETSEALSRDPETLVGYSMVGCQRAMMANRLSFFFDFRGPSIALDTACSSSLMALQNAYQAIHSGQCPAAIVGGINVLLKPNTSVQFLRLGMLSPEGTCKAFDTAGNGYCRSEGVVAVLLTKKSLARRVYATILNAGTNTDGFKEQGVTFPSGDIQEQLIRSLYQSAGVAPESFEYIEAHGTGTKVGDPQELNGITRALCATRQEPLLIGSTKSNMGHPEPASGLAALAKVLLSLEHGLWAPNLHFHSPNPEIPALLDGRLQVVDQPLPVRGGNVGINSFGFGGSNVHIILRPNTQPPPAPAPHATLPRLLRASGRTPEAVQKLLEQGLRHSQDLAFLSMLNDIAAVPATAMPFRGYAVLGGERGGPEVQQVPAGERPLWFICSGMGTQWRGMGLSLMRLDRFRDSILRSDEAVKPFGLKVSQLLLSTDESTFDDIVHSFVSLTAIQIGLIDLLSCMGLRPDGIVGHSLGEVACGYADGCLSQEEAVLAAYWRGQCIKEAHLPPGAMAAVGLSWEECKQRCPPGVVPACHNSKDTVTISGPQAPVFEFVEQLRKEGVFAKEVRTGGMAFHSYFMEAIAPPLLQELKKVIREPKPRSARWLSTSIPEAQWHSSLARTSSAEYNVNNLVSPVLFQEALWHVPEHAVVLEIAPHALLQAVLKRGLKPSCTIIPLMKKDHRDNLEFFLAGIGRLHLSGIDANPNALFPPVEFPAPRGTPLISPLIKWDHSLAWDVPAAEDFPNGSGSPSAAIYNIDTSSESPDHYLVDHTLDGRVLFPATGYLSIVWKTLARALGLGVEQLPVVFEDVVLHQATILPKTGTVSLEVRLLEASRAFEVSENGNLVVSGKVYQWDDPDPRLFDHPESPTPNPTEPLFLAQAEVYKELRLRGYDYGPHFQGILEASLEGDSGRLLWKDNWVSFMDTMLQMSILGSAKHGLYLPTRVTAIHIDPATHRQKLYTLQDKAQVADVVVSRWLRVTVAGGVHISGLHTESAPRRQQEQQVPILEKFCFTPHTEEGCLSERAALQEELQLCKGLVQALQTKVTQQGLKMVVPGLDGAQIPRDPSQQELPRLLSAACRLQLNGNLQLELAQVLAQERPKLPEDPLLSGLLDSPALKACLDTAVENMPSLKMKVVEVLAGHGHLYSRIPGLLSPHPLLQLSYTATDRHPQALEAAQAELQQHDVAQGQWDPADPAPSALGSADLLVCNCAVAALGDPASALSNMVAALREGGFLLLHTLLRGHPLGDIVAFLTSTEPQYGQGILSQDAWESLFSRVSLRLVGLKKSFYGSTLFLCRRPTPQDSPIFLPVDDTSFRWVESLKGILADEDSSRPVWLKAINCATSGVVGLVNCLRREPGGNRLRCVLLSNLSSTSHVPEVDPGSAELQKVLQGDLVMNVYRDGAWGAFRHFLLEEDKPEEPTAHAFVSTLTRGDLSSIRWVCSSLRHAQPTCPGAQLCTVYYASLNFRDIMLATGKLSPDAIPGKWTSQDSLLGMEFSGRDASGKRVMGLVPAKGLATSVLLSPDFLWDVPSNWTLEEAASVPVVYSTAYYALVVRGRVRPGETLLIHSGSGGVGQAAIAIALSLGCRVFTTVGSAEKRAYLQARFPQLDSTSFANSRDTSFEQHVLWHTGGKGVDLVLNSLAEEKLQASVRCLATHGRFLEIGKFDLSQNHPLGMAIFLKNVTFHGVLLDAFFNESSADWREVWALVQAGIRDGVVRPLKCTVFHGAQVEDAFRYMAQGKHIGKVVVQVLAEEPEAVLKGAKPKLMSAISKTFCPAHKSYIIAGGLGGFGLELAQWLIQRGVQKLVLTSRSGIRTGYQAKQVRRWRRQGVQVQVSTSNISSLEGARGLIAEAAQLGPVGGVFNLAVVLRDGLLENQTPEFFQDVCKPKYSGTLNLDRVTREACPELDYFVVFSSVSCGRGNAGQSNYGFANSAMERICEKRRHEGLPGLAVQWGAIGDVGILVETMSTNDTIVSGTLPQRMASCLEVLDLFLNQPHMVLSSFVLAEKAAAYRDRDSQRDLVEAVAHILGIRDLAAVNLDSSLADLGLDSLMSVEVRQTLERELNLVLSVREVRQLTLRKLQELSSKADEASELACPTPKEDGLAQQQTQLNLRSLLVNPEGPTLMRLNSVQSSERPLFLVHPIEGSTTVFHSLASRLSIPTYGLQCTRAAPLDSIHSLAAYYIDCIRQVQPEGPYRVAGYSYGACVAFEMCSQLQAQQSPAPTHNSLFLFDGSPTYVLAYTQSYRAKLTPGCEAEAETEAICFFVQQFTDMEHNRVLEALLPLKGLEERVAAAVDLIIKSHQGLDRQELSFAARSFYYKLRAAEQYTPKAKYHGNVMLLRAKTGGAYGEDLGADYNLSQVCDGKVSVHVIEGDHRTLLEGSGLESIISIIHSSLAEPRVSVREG
MT1-MMP act inh = blocks activation of human MT1-MMP; P50281; HT1080 RFP-PRO-GFP cells, GFP/RFP ratio fluorescence, overnight; percent of plate control window, DMSO zero; 360,000 compounds, 0.061% hits; GFP/RFP ratio change, % at 20 µM; AID 651647;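 active means GFP/RFP ratio change of at least 30% with cell ATP level not reduced by more than half and red fluorescence within 50% of control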
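Read-out: GFP/RFP fluorescence ratio; Test system: RFP-PRO-GFP reporter HT1080 cells; Compound dosing: single-point 20 µM compound, 1% DMSO; Times: overnight compound exposure at 37 °C.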
SKN-1 inh = C. elegans SKN-1 inhibition | C. elegans VP596 Pgst-4::GFP/RFP ratio, acrylamide-induced, 24 h | inhibition, % at 21.8 µM | AID 624304 | 360,000 compounds, 0.49% hits;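 active means interference check ratio from 0.5 to 1.5 plus GFP to RFP signal ratio inhibition reaching or exceeding a fixed threshold, cut at about 30% in these data, passing the limit was not always enough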
iPSC survival up = enhancers of human iPSC single-cell survival | hiPSC single-cell survival, ATPlite luminescence; 100% = ROCK inhibitor wells, 0% = DMSO | survival enhancement, % at 20 µM | 360,000 compounds, 0.044% hits | AID 602274; in the data active means survival enhancement above about 18%;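 further: cells exposed to compounds for 16 hours before the ATP read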
DAGLB inhibitor = diacylglycerol lipase beta (human) inhibition. Q8NCG7. AID 504411. 340,000 compounds, 0.059% hits. inhibition, % at 5.17 µM. HEK293T DAGLB membrane lysate, EnzChek fluorogenic substrate; in the data active means inhibition above about 34%;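 further: 0% = enzyme with vehicle and 100% = wells lacking enzyme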
* marks the source's active call; other numbers are inactive results; nt = not tested or not shown.

SMILES | FAS-TE inh | MT1-MMP act inh | SKN-1 inh | iPSC survival up | DAGLB inhibitor
CC(=O)OC1CC2C(C)(C)C(=O)C=CC2(C)C2CCC3(C)C(c4ccoc4)OC(=O)C4OC43C12C (centres undefined) | 33 | 3 | 0 | 0 | nt
Cc1cc(NC(=O)CSc2nnc(-c3ccncc3)n2-c2ccc(F)cc2)no1 | 0 | -1 | 42* | 0 | 0
CC(=O)CSc1nc2ccccc2s1 | -4 | 0 | 34* | 5 | 1
CC(C)Oc1cccc(C(=O)Nc2ccc(CN3CCOCC3)cc2)c1 | -5 | 1 | 35* | -3 | 2
CCCCOC(=O)Nc1ccc(N2CCCCC2)cc1 | -2 | 6 | 46* | -1 | 1
NS(=O)(=O)c1cccc(NC(=O)CSc2nnc(C3CC3)n2Cc2ccccc2)c1 | -4 | 0 | -6 | 0 | 0
CCOC(=O)C1=CCN(S(=O)(=O)c2ccccc2Br)C1c1ccc(F)cc1 (centres undefined) | 27 | 1 | 6 | 1 | nt
O=S(=O)(c1ccc(N2CCCC2)cc1)C(F)(F)F | 18 | 0 | 42* | -1 | -3
O=C(NCC(=O)N(Cc1cccs1)C(C(=O)NC1CCCCC1)c1ccncc1)c1ccco1 (centres undefined) | 0 | -6 | 42* | -1 | 2
Cc1ccsc1C(=O)OCC(=O)Nc1sccc1C(N)=O | -2 | -5 | -6 | 20* | -4
Clc1ccc(-c2nnc(-c3ccco3)o2)cc1 | -3 | 0 | 74* | 1 | -3
O=C(Nc1ccc2nc(-c3ccccc3)[nH]c2c1)c1cccs1 | 1 | 7 | 39* | 0 | 0
O=C(CSc1ncn[nH]1)Nc1ncc(C(F)(F)F)cc1Cl | -7 | -5 | 0 | 0 | 2
Cc1cc2nc(C3CCCCC3)c(CC(C)(C)C)n2c(C)c1Br | 3 | 0 | 3 | 1 | nt
COc1ccccc1/C=C/C=N\N1CCN(Cc2ccccc2Cl)CC1 | 28 | 2 | 15 | 7 | -8
CCOC(=O)[C@]12CCC=C1N(Cc1ccccc1)C(=O)[C@H](CC(=O)NCCC(C)C)C2 | 1 | 3 | -5 | -1 | nt
CN(Cc1ccccc1)C(=O)c1cccc(NC(=O)Cc2ccc(NC(=O)C3CCN(S(=O)(=O)c4cccc([N+](=O)[O-])c4)CC3)cc2)c1 | 37 | 1 | 4 | 0 | 1
CCc1nnc(NS(=O)(=O)c2ccc(NC(=S)NC(=O)/C=C/c3ccc(C(C)C)cc3)cc2)s1 | 51* | 0 | 11 | -1 | 19
N#Cc1ccc(-c2cccnc2)nc1SCC(=O)Nc1sc2c(c1C#N)CCC2 | 9 | -71 | 39* | 2 | -2
c1ccc(CCNc2ncnc3c2cnn3-c2ccccc2)cc1 | 2 | 5 | 35* | 0 | -6
Cc1nc2ccc(C(=O)NCCc3c[nH]c4ccccc34)cn2c1N(C)C(=O)CCc1ccccc1 | -2 | -1 | -2 | 1 | nt
CC1CC2(CCCC2)Nc2ccc(F)cc21 (centres undefined) | 3 | 7 | 4 | 1 | -2
CCN1C(=NCCc2ccccn2)N[C@@H](c2cccc(F)c2)C(C(=O)OC)=C1C | -10 | 1 | 8 | 0 | 0
C#CCN(C[C@H]1[C@H](OC(=O)Nc2c(C)noc2C)[C@H](OC(=O)Nc2c(C)noc2C)C[C@@H](C(=O)OC)[C@H]1C(=O)OC)S(=O)(=O)c1ccc(C)cc1 | 2 | -1 | 0 | -4 | 0
N=c1oc2ccccc2cc1-c1nc(-c2ccccc2)cs1 | 15 | -3 | 58* | -2 | -21
SMILES | FAS-TE inh | MT1-MMP act inh | SKN-1 inh | iPSC survival up | DAGLB inhibitor
CCCNC(=O)N[C@H]1C=C[C@H](CC(=O)OC)O[C@@H]1CO | nt | 1 | -8 | nt | nt
CC1C/C(=C/c2cccn2C)C(=O)/C(=C/c2cccn2C)C1 (centres undefined) | -39 | -230 | 18 | 2 | -139
O=C(Nc1ccc(Nc2ccccc2)cc1)c1ccc(Cl)cc1[N+](=O)[O-] | 22 | 5 | -6 | 0 | nt
Cc1nnc(-c2cccc(Br)c2)c2cn(-c3cccc(Br)c3)nc12 | 11 | 7 | 36* | -2 | -10
C[C@@H]1CN([C@@H](C)CO)C(=O)CCCn2nncc2CO[C@@H]1CN(C)C(=O)c1ccncc1 | -4 | 4 | -4 | 0 | 4
Nc1cc(=O)[nH]c(SCC(=O)Nc2ccc(S(=O)(=O)N3CCOCC3)cc2)n1 | 0 | -4 | 35* | 1 | 0
O=C(COC(=O)c1cccc(S(=O)(=O)N2CCOCC2)c1)Nc1ncc(C(F)(F)F)cc1Cl | 0 | 0 | 42* | 0 | 2
CN(C(=O)OC(C)(C)C)c1ccc(-c2nc3ccccc3s2)cc1 | 33 | 6 | 43* | -4 | -14
CC(C)c1ccc(NC2CCCN(C(=O)c3cccs3)C2)cc1 (centres undefined) | 8 | -1 | 6 | 0 | -3
